Measured values from different studies.
Lines come from different studies, so protocols differ.
Read-out: cell growth or viability

Cc1c(Cl)c(=O)oc2cc(OCCCCSC#N)ccc12  GI50 (MIA PaCa-2; SRB): 8.2 µM
COc1ccc(-c2nn(-c3ccccc3)cc2C=Nc2c(N)nc(S)nc2O)cc1  CC50 (Jurkat; 48 h): 17.3 µM
Cc1nc(Nc2ncc(C(=O)Nc3c(C)cccc3Cl)s2)cc(N2CC[C@H](O)C2)n1  inhibition (SU-DHL-2; ATP luminescence; 10 µM; 72 h): 33%
Cc1ncsc1-c1ccc([C@H](C)NC(=O)[C@@H]2C[C@@H](O)CN2C(=O)[C@@H](NC(=O)CCCS(=O)(=O)NC(=O)c2nc(N3CCc4cccc(C(=O)Nc5nc6ccccc6s5)c4C3)ccc2-c2cnn(CC34CC5CC(CC(C5)C3)C4)c2C)C(C)(C)C)cc1  IC50 (MOLT-4; MTS; 48 h): 0.0083 µM
Nc1nc(S)nc(O)c1N=Cc1cn(-c2ccccc2)nc1-c1ccc(Cl)cc1  CC50 (Jurkat; 48 h): > 20 µM
Cc1c(-c2ccc(N3CCc4cccc(C(=O)Nc5nc6ccccc6s5)c4C3)nc2C(=O)O)cnn1CC12CC3CC(CC(C3)C1)C2  IC50 (MOLT-4; MTS; 48 h): 0.0021 µM
N#CSCCCCOc1ccc2c(-c3ccccc3)cc(=O)oc2c1  GI50 (MIA PaCa-2; SRB): 28 µM
Cc1nc(NC(=O)N2CCC[C@H]2C(N)=O)sc1-c1ccnc(C(C)(C)C(F)(F)F)c1  EC50 (TCC-SUP; ATP luminescence; 5 days): 3.07 µM
FC(F)(F)c1cc(OCc2cc(-c3ccccc3)no2)c2ccccc2n1  IC50 (LN-229; MTS; 72 h): 32.1 µM
Cc1ccc(-c2nn(-c3ccccc3)cc2C=Nc2c(N)nc(S)nc2O)cc1  CC50 (Jurkat; 48 h): 13.1 µM
Cc1c(-c2ccc(N3CCc4cccc(C(=O)Nc5nc6ccccc6s5)c4C3)nc2C(=O)O)cnn1CC12CC3CC(C1)CC(C(=O)NCCOCCOCCOCCNc1cccc4c1C(=O)N(C1CCC(=O)NC1=O)C4=O)(C3)C2 (centres unmarked)  IC50 (MOLT-4; MTS; 48 h): 0.0846 µM
O=c1[nH]ncc(NN=Cc2cn(-c3ccccc3)nc2-c2ccccc2)c1Cl  CC50 (Jurkat; 48 h): 3.66 µM
Cc1ncsc1-c1ccc([C@H](C)NC(=O)[C@@H]2C[C@@H](O)CN2C(=O)[C@@H](NC(=O)CCCCCCCCCCS(=O)(=O)NC(=O)c2nc(N3CCc4cccc(C(=O)Nc5nc6ccccc6s5)c4C3)ccc2-c2cnn(CC34CC5CC(CC(C5)C3)C4)c2C)C(C)(C)C)cc1  IC50 (MOLT-4; MTS; 48 h): 0.0341 µM
O=C(C[C@@H](C(F)F)n1ccc(F)n1)N1CCC(O)(Cn2cnc3c(cnn3-c3ccc(F)cc3)c2=O)CC1  viability (LNCaP; CCK-8; 1.524 nM): 90%
